Screens: PubChem, Broad Institute
HIV Env fusion: blocks HIV Env-driven cell-cell fusion; HeLa-JRFL Env/CEM21 cell fusion, luciferase; inhibition, % at 12.3 µM; actives 1.1% (n = 360,000);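 active = mean replicate inhibition score of at least 50 and every replicate individually at or above 50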;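 note: 0% = plate neutral controls and 100% = maraviroc near 300 nM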
miR-122 sensor: inhibitors of miR-122 in Huh7 cells. Huh7 miR-122 Renilla luciferase sensor, 48 h; neutral wells = 0, positive control = 100. actives 0.3% (n = 340,000). activation (reporter increase), % at 12.5 µM;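 active = mean replicate activation score at least 90 and every replicate individually at or above 90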;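 note: higher luciferase means less miR-122 activity so hits act as miR-122 inhibitors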
F508del corr: correctors of CFTR F508del function in bronchial epithelial cells | CFBE cells, YFP halide quenching; stimulated with forskolin plus potentiator P3; % fluorescence drop versus neutral controls | activity (quench increase), % at 7.58 µM | actives 0.36% (n = 350,000);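 active = mean added fluorescence quench of at least 8% versus neutral control, with both replicates also reaching 8%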;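 note: cells transiently co-express mutant CFTR-F508del with the halide-sensitive YFP; corrector assay measuring rescue of mutant channel to the surface after 24 h compound exposure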
INS-1E GSIS act: GLuc luminescence reporter in INS-1E cells, primary screen for activators of glucose-dependent secretion of insulin; INS-1E GLuc reporter insulin secretion, 2-3 h; activation, % at 16.6 µM; actives 0.61% (n = 370,000); AID 743287;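 active = lowest replicate activation of at least 40%, so every replicate reaches that level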;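 note: 0% = median of neutral control wells and 100% = median of IBMX positive control wells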
Cneo AK release: causes C. neoformans cell lysis; lysis activity, % at 15 µM; adenylate kinase release luminescence, 4 h; normalised: neutral wells 0, clomiphene wells 100; actives 0.2% (n = 360,000);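 active = mean lysis activity across replicates of at least 80%, whatever share of replicates individually reach that level; inactive = mean lysis activity below 80%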
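Signal: Adenylate kinase release luminescence | Assay system: Log-phase Cryptococcus neoformans yeast cells | Input: Cells at 5 × 10^6 per mL | Buffer or medium: Fresh YPD growth medium | Compound: Single dose | Schedule: Static 4 h at 37 °C with compound, 1 h detection | Controls: Clomiphene | Read-out: Luminescence rise reflecting yeast cell lysis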
rRNA inh HTS: inhibits bacterial ribosomal RNA function over humanized ribosomes; actives 1.6% (n = 350,000); GFP signal change (wild-type ribosome), % (no concentration beside the values); E. coli WT GFP vs humanized-ribosome RFP mutants, fluorescence, 24 h; hits give low values; DMSO median 0, no signal -100;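 active = significant combined selectivity score with lowered wild-type GFP, culture density cut under 30%, mutant RFP and density less affected; inactive = any of these conditions unmet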
Active calls of the source: *; · = no result given; [ ] = dose if it differs, or a comment. In the library only some 3.1% were active in any assay of this set; here they are far more common.

SMILES	HIV Env fusion	miR-122 sensor	F508del corr	INS-1E GSIS act	Cneo AK release	rRNA inh HTS
COc1cccc2c1C(=O)c1c(O)c3c(c(O)c1C2=O)CC(O)(C(C)=O)CC3OC1CC(O)C(O)C(C)O1 (centres undefined)	-185.2	-0.3	19.4*	·	·	·
CCc1nc2ccccc2c(C(=O)Oc2cccc3cccnc23)c1C	79.6*	-6.4	·	·	0.0	·
O=C(Nc1ccc(NC(=O)c2cccs2)cc1)c1ccc(Br)o1	·	-4.1	·	44.9*	-2.0	·
CNC[C@@H]1OCCCC[C@H](C)Oc2ccc(NC(=O)Nc3cccc4ccccc34)cc2C(=O)N([C@H](C)CO)C[C@@H]1C	15.3[16.7 µM]	-1.2[16.7 µM]	-1.5	4.3	·	1.8
CCN(CC)S(=O)(=O)c1cc(NS(=O)(=O)c2ccccc2)ccc1C	12.1	·	·	-11.2	·	·
C[C@@H]1CN([C@H](C)CO)C(=O)c2cccc(NS(=O)(=O)c3ccc(F)cc3)c2O[C@@H]1CN(C)Cc1ccc(C(F)(F)F)cc1	77.3*[16.7 µM]	2.8[16.7 µM]	-2.7	-0.6	14.9	-0.8
COc1ccc(-c2nc(N)ncc2-c2ccc(OC)c(OC)c2)c(O)c1	25.3	·	7.7	48.7*	-1.9	0.3
C[C@H](CO)N1C[C@H](C)[C@H](CN(C)C(=O)c2ccccn2)Oc2ncc(-c3ccccc3)cc2C1=O	-8.4[16.7 µM]	15.6[16.7 µM]	-0.5	17.8	81.2*	1.5
CC1(C)Cc2c(ccc3ccccc23)C2=C(C(=O)N3CCCC3)C(=O)C(=O)N21	4.3	·	6.5	-47.7	·	-25.9*
C[C@@H]1CN([C@@H](C)CO)S(=O)(=O)c2ccc(C#CC3(O)CCCC3)cc2O[C@H]1CN(C)C(=O)c1ccccc1	-39.8[16.7 µM]	9.2[16.7 µM]	-4.7	-14.3	-0.9	-2.0
COc1ccc(NC(=O)c2ccco2)cc1NC(=O)c1cccs1	-52.4	10.6	·	3.6	-1.9	·
C[C@H]1CN(C)C(=O)c2cc(N(C)C)ccc2O[C@H]1CN(C)C	·	·	·	-7.8	·	-0.8
Cc1cc(SCC(=O)Nc2ccc(O)cc2)n2nc(C)c(-c3ccccc3)c2n1	24.7	-3.0	0.3	6.2	-1.3	-19.7
COc1ccc(C(=O)N2C[C@H]3[C@@H](c4ccccc42)[C@H](CO)N3Cc2ccccc2Cl)cc1	·	4.5[16.7 µM]	1.9	-13.7	39.3	-17.2
C[C@H]1CCCCO[C@H](CN(C)C(=O)Nc2cccc3ccccc23)[C@@H](C)CN([C@@H](C)CO)C(=O)c2cc(NC(=O)NC3CCCCC3)ccc2O1	61.4*[16.7 µM]	-6.5[16.7 µM]	-3.0	20.3	-0.4	10.0
C[C@@H]1CN([C@H](C)CO)C(=O)c2cc(NC(=O)Nc3ccc(C(F)(F)F)cc3)ccc2O[C@@H](C)CCCCO[C@H]1CN(C)Cc1ccccc1	65.6*[16.7 µM]	-23.4[16.7 µM]	3.9	-20.1	2.3	-14.5
Cc1ccccc1S(=O)(=O)N1C[C@H](O)COC[C@@H]2O[C@H](CC(=O)N3CCC(Cc4ccccc4)CC3)CC[C@H]21	·	-7.6[16.7 µM]	-0.1	-42.5	-4.0	-24.4
O=C(C[C@@H]1CC[C@@H]2[C@H](COC[C@H](O)CN2C(=O)Cc2ccccc2)O1)NC1CCCC1	·	1.4[16.7 µM]	1.4	3.4	-3.6	4.1
CN=c1scc(-c2cccs2)n1/N=C/c1ccccc1O	56.7*	·	·	-0.7	·	-26.6*
O=C(C[C@@H]1C[C@@H]2c3cc(NC(=O)Nc4ccccc4)ccc3O[C@@H]2[C@H](CO)O1)NCC1CC1	·	-2.4[16.7 µM]	1.1	1.0	5.5	-2.1
CCOP(=O)(c1ccc(N(C)C)cc1)C(O)c1c(Cl)cccc1Cl (centres undefined)	8.5	14.9	·	·	-1.3	·
Nc1nc(N)c(Cc2ccc(Cl)cc2Cl)c(N)n1	-15.4	6.5	-1.3	-11.3	·	-28.6*
COc1cccc2c1C(=O)c1c(O)c3c(c(O)c1C2=O)C[C@](O)(C(C)=O)C[C@H]3O[C@@H]1C[C@@H](N)[C@@H](O)[C@@H](C)O1	-293.3	-30.6	30.9*	·	-1.1	·
Cc1ccc(CSCC(=O)NCc2ccc3c(c2)OCO3)cc1	5.4	·	-1.1	9.1	·	-22.7*
CCC(=O)N1C[C@@H](C)[C@H](OC)CN(C)C(=O)c2cc(NC(=O)COC)ccc2OC[C@H]1C	·	·	-0.4	6.9	-1.5	0.7
SMILES	HIV Env fusion	miR-122 sensor	F508del corr	INS-1E GSIS act	Cneo AK release	rRNA inh HTS
Cc1ccc(C(=O)CSc2nnnn2Cc2ccccc2)cc1C	-7.0	-5.1	1.1	10.9	·	-27.8*
O=C(Nc1cccc(F)c1)N[C@H]1CC[C@@H](CCNS(=O)(=O)c2cccc(Cl)c2)O[C@@H]1CO	-10.4[16.7 µM]	·	-0.2	-16.1	105.8*	-2.2
Cc1cc2[nH]c(=S)[nH]c2cc1C	-273.8	-2.7	-1.7	5.2	·	14.9
C[C@H]1CN([C@@H](C)CO)C(=O)c2cc(-c3ccccc3)cnc2O[C@@H]1CN(C)C(=O)c1ccccn1	12.4[16.7 µM]	-1.4[16.7 µM]	0.5	14.7	105.2*	3.0
COc1ccc(NS(=O)(=O)c2cccc(Cl)c2Cl)cc1S(=O)(=O)N1CCCCC1	9.3	·	·	-23.7	·	-35.3*
O=C(C[C@H]1CC[C@H](NC(=O)Nc2ccc(C(F)(F)F)cc2)[C@H](CO)O1)NCc1cc(F)cc(F)c1	12.1[16.7 µM]	·	0.1	8.3	-10.6	0.5
Cc1ccc(S(=O)(=O)Nc2ccc3c(c2)C(=O)N([C@@H](C)CO)C[C@H](C)[C@@H](CN(C)S(=O)(=O)c2c(C)noc2C)OCCCC[C@H](C)O3)cc1	9.6[16.7 µM]	3.4[16.7 µM]	1.2	-8.6	1.0	0.8
COC(=O)c1ccc(Oc2ccc(C(F)(F)F)cn2)cc1	9.6	·	·	56.2*	·	13.8
O=C1c2ccccc2-c2nc3ccccc3cc21	-36.9	0.7	2.8	3.8	-3.5	-15.4
O=C(C[C@@H]1C=C[C@@H](NC(=O)Cc2ccccn2)[C@H](CO)O1)NCCc1ccccc1	-13.7[16.7 µM]	·	1.3	20.2	-4.6	-0.2
COCCNC(=O)C[C@H]1C[C@@H]2c3cc(NC(=O)CC4CC4)ccc3O[C@@H]2[C@@H](CO)O1	-1.1[16.7 µM]	0.2[16.7 µM]	-0.5	1.9	-0.2	1.7
C[C@H]1CN([C@@H](C)CO)C(=O)c2cccc(NC(=O)c3ccncc3)c2O[C@H]1CN(C)S(C)(=O)=O	·	-10.2[16.7 µM]	-4.1	-4.6	-0.1	1.8
O=C(CNC(=O)c1cccs1)OCc1ccc(Br)cc1	·	-4.0	0.3	-15.6	-1.7	-25.8*
CCN(CCCNC(=O)CC(C(=O)N1CCc2ccccc21)n1ccnc1)c1cccc(C)c1 (centres undefined)	57.1*	3.2	·	·	-2.1	·
COc1ccccc1-c1nc2c3ccccc3nc(=S)n2[nH]1	3.5	13.1	4.7	-1.2	1.0	-27.3*
C[C@H](CO)N1C[C@H](C)[C@H](CN(C)S(=O)(=O)c2ccc(Oc3ccccc3)nc2)OCc2cn(nn2)CCCC1=O	·	·	-1.0	-0.9	·	-5.8
O=[N+]([O-])c1ccc(CNc2ccc(Cl)cc2)s1	0.4	1.0	0.4	-2.0	-3.3	-52.6
O=S(=O)(NCCc1ccncc1)c1cc(Br)ccc1F	6.7	123.5*	·	·	0.0	·
O=C1[C@H]2[C@@H](c3ccc(F)cc3)N3C(=O)N(c4cccc(Br)c4)C(=O)[C@@]3(Cc3ccccc3)[C@H]2C(=O)N1C1CCCCC1	107.4*	5.7	-0.7	6.8	-1.8	9.3
